Assay results: PMC3517974 (ChemMedChem, 2009)

Columns and labels:
[1] = assay type: in vitro ADME, rat; conditions: for log kplasma: hydrolysis constant in rat plasma
[2] = In vitro stability in rat liver S9 fraction with NADPH-regenerating system; assay type: in vitro ADME; conditions: for log kS9: hydrolysis constant in rat liver S9 fraction
Procedure, shortened: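 S9 came from male Wistar rat liver (250–300 g), perfused with ice-cold 0.15 M KCl, homogenized 20% w/v in 0.01 M PBS pH 7.4, and spun at 9,000g. It was preincubated 5 min at 37 °C with NADPH-regenerating system (2 mM NADP+, 10 mM G6P, 0.4 U/mL G6PDH, 5 mM MgCl2), 2 mg/mL protein. Test compound was added at 1 µM (1% DMSO). Aliquots were acetonitrile-quenched and analyzed by RP-HPLC; t1/2 from pseudo-first-order constants, mean±SD of three.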

| Structure (SMILES) | t1/2,inhib in rat plasma ([1]; coincubation with esterase inhibitor paraoxon 1 mM) [h] | log kplasma [1] | log kS9 [2] | half-life at 1 μM ([2]; male, Wistar, rat, liver S9 fraction, pH 7.4, half-life in rat liver S9 fraction, in vitro oxidative metabolism) [h] | stability in rat liver S9 relative to regio isomer 1 [2] [fold] |
| --- | --- | --- | --- | --- | --- |
| O=C(NC1CCCCC1)Oc1cccc(-c2ccccc2)c1 [Compound 1] | 2.38 | −1.79 | −0.94 |  |  |
| CCCCNC(=O)Oc1ccc(OCc2ccccc2)cc1 [Compound 8, n-Butylcarbamic acid 4-benzyloxyphenyl ester] |  | −2.68 | −1.00 |  |  |
| NC(=O)c1cccc(-c2cccc(OC(=O)NC3CCCCC3)c2)c1 [Compound 9, cyclohexylcarbamic acid 3′-carbamoylbiphenyl-3-yl ester] |  | −1.68 | −1.93 | ~1 |  |
| O=C(NC1CCCCC1)Oc1ccc(-c2ccccc2)cc1 [Compound 12, Cyclohexylcarbamic acid biphenyl-4-yl ester] |  | −1.50 | −1.44 |  | 3 |
| O=C(NC1CCCCC1)Oc1ccc2ccccc2c1 [Compound 13, Cyclohexylcarbamic acid naphthalen-2-yl ester] |  | −1.57 | −0.86 |  |  |
